# Paper PMC5905335 (Cancer discovery, 2017)
# Where “and” joins values, the source holds several entries; their conditions need not be identical. Equal entries are not always repeated. Where two headings read alike, the source gives them in different places.
# Tests used:
# [1] = Urinary elimination of parent compound; type: in vivo, human; details: daily dosing between 0.025 and 1.1 mg
# How it was run: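 In dose escalation, fasted patients took a single oral dose, with PK sampling over 1 week. They then took the dose once daily for 28 days, followed by a 1-week break for sampling (doses 0.025–1.1 mg/day, 3+3 design). Urine was assayed by validated LC/MS-MS (LLOQ 25.0 pg/mL). Ae0–24, Fe0–24 and ARC0–24 came from noncompartmental analysis.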
# Ewing sarcoma = experiment: Antitumor activity; type: in vivo, human; details: 1.0 mg/day, n = 13, CR + PR + SD ≥16 weeks
# How it was run: (§1)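 Adults with advanced solid tumours received oral test compound 1.0 mg once daily, continuously in 28-day cycles, in the expansion part. Entry required germline BRCA1/2 mutation confirmed by BRACAnalysis or local laboratory (ovarian/peritoneal, breast, prostate, pancreatic), DNA repair deficiency, or SCLC or Ewing sarcoma. Investigators assessed response by RECIST 1.1. ORR had exact 95% CI (Clopper–Pearson); PFS was estimated by Kaplan–Meier.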
# PARP–DNA complexes = details: in vitro, comparison with other PARP1/2 inhibitors, cited from earlier work
# pancreatic cancer = experiment: Antitumor activity; type: in vivo, human
# How it was run: as §1
# [2] = system: BRCA-mutated ovarian cancer; experiment: Antitumor activity; type: in vivo, human
# How it was run: as §1
# [3] = type: in vivo; details: Part 1 and Part 2; none considered related to study treatment
# small cell lung cancer = experiment: Antitumor activity; type: in vivo, human; details: 1.0 mg/day
# How it was run: as §1
# PARP1/2 = details: cited from earlier work
# [4] = system: BRCA mutation–associated breast cancer; experiment: Antitumor activity; type: in vivo, human; details: 1.0 mg/day, BRCA1/2 mutation
# How it was run: as §1
# [5] = Plasma pharmacokinetics after single and multiple daily dosing; details: human, in vivo; for Vd/F: Vz/F; for half-life: t1/2, mean (SD)
# PARP = experiment: PBMC PARP activity; type: in vivo, human
compound,measurement,setting,value
Cn1ncnc1[C@H]1c2n[nH]c(=O)c3cc(F)cc(c23)N[C@@H]1c1ccc(F)cc1 [talazoparib],urinary elimination kinetics of the parent compound,[1],linear urinary elimination kinetics
same,CBR,Ewing sarcoma,23.1%
same,trapping PARP–DNA complexes at sites of single-strand DNA breaks,PARP–DNA complexes,most potent PARP1/2 inhibitor in vitro
same,trapping PARP–DNA complexes at sites of single-strand DNA breaks,PARP–DNA complexes; listed as Talazoparib,superior in trapping PARP–DNA
same,ORR,"pancreatic cancer; 1.0 mg/day, pancreatic, n = 10",20.0%
same,CBR,"pancreatic cancer; 1.0 mg/day, pancreatic, n = 10, CR + PR + SD ≥16 weeks",30.0%
same,CBR ≥16 weeks,pancreatic cancer; 13 patients with pancreatic cancer from Part 1 and Part 2,31%
same,Median PFS,"[2]; 1.0 mg/day, ovarian/peritoneal, BRCA1/2 mutation, analysis on 14 patients",36.4 weeks and 36.4 ^c weeks
same,ORR,"[2]; 1.0 mg/day, ovarian/peritoneal, BRCA1/2 mutation, n = 12",41.7%
same,CBR,"[2]; 1.0 mg/day, ovarian/peritoneal, BRCA1/2 mutation, n = 12, CR + PR + SD ≥24 weeks",66.7%
same,CBR lasting at least 24 weeks,"[2]; any dose level, BRCA-mutated ovarian cancer with measurable disease, n = 25",76%
same,deaths associated with an AE during the study,[3],eight
same,Median PFS,"small cell lung cancer; SCLC, n = 23",11.1 weeks
same,ORR,"small cell lung cancer; SCLC, n = 23",8.7%
same,CBR,"small cell lung cancer; SCLC, n = 23, CR + PR + SD ≥16 weeks",26.1%
same,duration of response,small cell lung cancer; the two SCLC patients with PR,12.0 weeks
same,catalytic activity compared with olaparib and rucaparib,PARP1/2,equivalent catalytic activity to olaparib and rucaparib
same,Median PFS,[4]; n = 14,34.6 weeks
same,ORR,[4]; n = 14,50.0%
same,CBR,"[4]; n = 14, CR + PR + SD ≥24 weeks",85.7%
same,"dose proportionality parameter β for AUC0–24, estimate (95% CI)",[5],0.95 (0.84–1.05)
same,"dose proportionality parameter β for Cmax, estimate (95% CI)",[5],1.11 (1.01–1.20)
same,time to maximum plasma concentration (Cmax),[5],≤ 2 h
same,AUC(0-inf),[5]; 0.025 mg,5.33 ng·h/mL
same,AUC(0-t),"[5]; 0.025 mg, AUC0–24, mean (SD)",0.952 ng·h/mL
same,AUC(0-t),"[5]; 0.025 mg, AUC0–t, mean (SD)",3.6 ng·h/mL
same,Cmax,"[5]; 0.025 mg, mean (SD)",0.06 ng/mL
same,Tmax,"[5]; 0.025 mg, Tmax, median (min, max)",7.92 h
same,Vd/F,"[5]; 0.025 mg, mean (SD)",756 L
same,half-life,[5]; 0.025 mg,100 h
same,AUC(0-inf),[5]; 0.05 mg,8.32 ng·h/mL
same,AUC(0-t),"[5]; 0.05 mg, AUC0–24, mean (SD)",1.16 ng·h/mL
same,AUC(0-t),"[5]; 0.05 mg, AUC0–t, mean (SD)",5.34 ng·h/mL
same,Cmax,"[5]; 0.05 mg, mean (SD)",0.0797 ng/mL
same,Vd/F,"[5]; 0.05 mg, mean (SD)",1240 L
same,half-life,[5]; 0.05 mg,129 h
same,AUC(0-inf),[5]; 0.1 mg,37.6 ng·h/mL
same,AUC(0-t),"[5]; 0.1 mg, AUC0–24, mean (SD)",3.16 ng·h/mL
same,Cmax,"[5]; 0.1 mg, mean (SD)",0.214 ng/mL
same,Tmax,"[5]; 0.1 mg, Tmax, median (min, max)",1.02 h
same,Vd/F,"[5]; 0.1 mg, mean (SD)",839 L
same,half-life,[5]; 0.1 mg,229 h
same,AUC(0-inf),[5]; 0.2 mg,92.7 ng·h/mL
same,Tmax,[5]; 0.2 mg,1.03 h
same,AUC(0-t),"[5]; 0.2 mg, AUC0–24, mean (SD)",9.13 ng·h/mL
same,AUC(0-t),"[5]; 0.2 mg, AUC0–t, mean (SD)",39.3 ng·h/mL
same,Cmax,"[5]; 0.2 mg, mean (SD)",0.788 ng/mL
same,Vd/F,"[5]; 0.2 mg, mean (SD)",678 L
same,half-life,[5]; 0.2 mg,212 h
same,AUC(0-inf),[5]; 0.4 mg,60.1 ng·h/mL
same,AUC(0-t),"[5]; 0.4 mg, AUC0–24, mean (SD)",13.5 ng·h/mL
same,AUC(0-t),"[5]; 0.4 mg, AUC0–t, mean (SD)",43.7 ng·h/mL
same,Cmax,"[5]; 0.4 mg, mean (SD)",1.83 ng/mL
same,Tmax,"[5]; 0.4 mg, Tmax, median (min, max)",2.03 h
same,Vd/F,"[5]; 0.4 mg, mean (SD)",1050 L
same,half-life,[5]; 0.4 mg,102 h
same,AUC(0-inf),[5]; 0.6 mg,120 ng·h/mL
same,AUC(0-t),"[5]; 0.6 mg, AUC0–24, mean (SD)",37.9 ng·h/mL
same,AUC(0-t),"[5]; 0.6 mg, AUC0–t, mean (SD)",97.9 ng·h/mL
same,Cmax,"[5]; 0.6 mg, mean (SD)",4.1 ng/mL
same,Tmax,"[5]; 0.6 mg, Tmax, median (min, max)",0.835 h
same,Vd/F,"[5]; 0.6 mg, mean (SD)",441 L
same,half-life,[5]; 0.6 mg,58.6 h
same,AUC(0-inf),[5]; 0.9 mg,188 ng·h/mL
same,AUC(0-t),"[5]; 0.9 mg, AUC0–24, mean (SD)",58.2 ng·h/mL
same,AUC(0-t),"[5]; 0.9 mg, AUC0–t, mean (SD)",160 ng·h/mL
same,Cmax,"[5]; 0.9 mg, mean (SD)",6.1 ng/mL
same,Tmax,"[5]; 0.9 mg, Tmax, median (min, max)",2 h
same,Vd/F,"[5]; 0.9 mg, mean (SD)",468 L
same,half-life,[5]; 0.9 mg,60.4 h
same,AUC(0-inf),[5]; 1 mg,200 ng·h/mL
same,AUC(0-t),"[5]; 1 mg, AUC0–24, mean (SD)",85.1 ng·h/mL
same,AUC(0-t),"[5]; 1 mg, AUC0–t, mean (SD)",182 ng·h/mL
same,Cmax,"[5]; 1 mg, mean (SD)",10.6 ng/mL
same,Tmax,"[5]; 1 mg, Tmax, median (min, max)",1.03 h
same,Vd/F,"[5]; 1 mg, mean (SD)",415 L
same,half-life,[5]; 1 mg,52.9 h
same,AUC(0-inf),[5]; 1.1 mg,235 ng·h/mL
same,AUC(0-t),"[5]; 1.1 mg, AUC0–24, mean (SD)",91.6 ng·h/mL
same,AUC(0-t),"[5]; 1.1 mg, AUC0–t, mean (SD)",201 ng·h/mL
same,Cmax,"[5]; 1.1 mg, mean (SD)",13.2 ng/mL
same,Tmax,"[5]; 1.1 mg, Tmax, median (min, max)",1 h
same,Vd/F,"[5]; 1.1 mg, mean (SD)",549 L
same,half-life,[5]; 1.1 mg,71 h
same,"PARP activity, mean (SD)","PARP; multiple dosing 0.025 mg/day, n = 3",172 (206) % baseline
same,"PARP activity, mean (SD)","PARP; multiple dosing 0.05 mg/day, n = 3",141 (52.5) % baseline
same,"PARP activity, mean (SD)","PARP; multiple dosing 0.1 mg/day, n = 3",102 (98.0) % baseline
same,"PARP activity, mean (SD)","PARP; multiple dosing 0.2 mg/day, n = 3",14.7 (5.04) % baseline
same,"PARP activity, mean (SD)","PARP; multiple dosing 0.4 mg/day, n = 3",111 (96.5) % baseline
same,"PARP activity, mean (SD)","PARP; multiple dosing 0.6 mg/day, n = 4",24.7 (8.19) % baseline
same,"PARP activity, mean (SD)","PARP; multiple dosing 0.9 mg/day, n = 4",34.7 (27.4) % baseline
same,"PARP activity, mean (SD)","PARP; multiple dosing 1.1 mg/day, n = 2",16.3 (5.63) % baseline
